Source: ChEMBL document CHEMBL2321796, “Synthesis of 8-hydroxyquinoline derivatives as novel antitumor agents” (ACS Med Chem Lett, 2013)
≈ marks a conversion by molar mass, not a printed value. Calls of active or inactive are those of the source. No cut-off for these calls is given here.

Key:
[1] = tested on: T47D; experiment: Cytotoxicity against human T47D cells at 50 ug/ml after 48 hrs by MTS assay relative to control; assay type: functional
Summary of the method: (§1)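 Single-concentration screen at 50 μg/mL against T-47D and K562 cells, activity expressed relative to a vehicle control set at 100. Means ± SDs from triplicated experiments.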

[2] = tested on: K562; experiment: Cytotoxicity against human K562 cells at 50 ug/ml after 48 hrs by MTS assay relative to control; assay type: functional; summary of the method: as §1
[3] = tested on: SAOS-2; experiment: Cytotoxicity against human Saos2 cells after 48 hrs by MTS assay; assay type: functional
Summary of the method: (§2)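 MTS assay on cancer cell lines and nontumor NIH3T3 cells. MTS50 is the concentration giving 50% reduction of MTS signal versus control. Dose-response tests run in triplicate over three independent experiments, means ± SDs against vehicle control.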

[4] = tested on: Mus musculus; experiment: Toxicity in human Hep3B cells xenografted athymic nude mouse assessed as changes in histological appearance of vital organs at 10 mg/kg, ip qd for 8 days by ematoxylin and eosin staining; assay type: organism-based, Hep 3B2; design: dose 10 mg/kg, route intraperitoneal; settings: in vivo, 192 h
Summary of the method: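 Human Hep3B hepatocellular carcinoma cells grown as subcutaneous xenografts in athymic nude mice, five per group, given daily intraperitoneal injection at 10 mg/kg/day alongside vehicle controls. After 8 days of treatment, vital organs were collected, stained with hematoxylin and eosin, and examined for tissue damage at the histological level.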

[5] = tested on: T47D; experiment: Inhibition of colony formation in human T47D cells at 50 ug/ml after 24 hrs by anchorage-dependent clonogenicity assay; assay type: functional, cell-based
Summary of the method: (§3)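 Anchorage-dependent clonogenicity assay on K562 and T47D cells. Treatment at 50 μg/mL for 24 h, then colony formation scored as percent inhibition versus vehicle control.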

[6] = tested on: MDA-MB-231; experiment: Induction of morphological changes in human MDA-MB-231 cells at 50 ug/ml; assay type: functional, cell-based
[7] = tested on: A549; experiment: Cytotoxicity against human A549 cells after 48 hrs by MTS assay; assay type: functional; summary of the method: as §2
[8] = tested on: MDA-MB-231; experiment: Cytotoxicity against human MDA-MB-231 cells after 48 hrs by MTS assay; assay type: functional; summary of the method: as §2
[9] = Cytotoxicity against human Hep3B cells after 48 hrs by MTS assay; assay type: functional, Hep 3B2; summary of the method: as §2
[10] = tested on: K562; experiment: Inhibition of colony formation in human K562 cells at 50 ug/ml after 24 hrs by anchorage-dependent clonogenicity assay; assay type: functional, cell-based; summary of the method: as §3
[11] = tested on: Hs-578T; experiment: Cytotoxicity against human Hs578T cells after 48 hrs by MTS assay; assay type: functional; summary of the method: as §2
[12] = tested on: Mus musculus; experiment: Toxicity in human Hep3B cells xenografted athymic nude mouse assessed as mortality at 10 mg/kg, ip qd for 8 days; assay type: organism-based, Hep 3B2; design: dose 10 mg/kg, route intraperitoneal; settings: in vivo, 192 h
Summary of the method: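 Athymic nude mice bearing subcutaneous human Hep3B hepatocellular carcinoma xenografts, five per group, received 10 mg/kg/day intraperitoneally once daily, with a vehicle-treated control group. Deaths were recorded over the treatment period.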

[13] = tested on: K562; experiment: Cytotoxicity against human K562 cells after 48 hrs by MTS assay; assay type: functional; summary of the method: as §2
[14] = tested on: Hep 3B2; experiment: Antitumor activity against human Hep3B cells xenografted in athymic nude mouse assessed as disappearance of tumor at 10 mg/kg, ip qd for 8 days; assay type: functional, organism-based; design: dose 10 mg/kg; settings: in the assay text read “for 9 days” for “for 8 days”
Summary of the method: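 Subcutaneous Hep3B hepatocellular carcinoma xenografts in athymic nude mice, five per group, vehicle control group. Dosing 10 mg/kg/day by daily intraperitoneal injection, 9 days. Tumor volume (mm3) followed, given as mean + SD, Student's t test. Vital organs examined by hematoxylin and eosin histology.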

[15] = Up-regulation of CLGN gene expression in human KYSE-150 cells at 8.5 ug/ml after 48 hrs; assay type: functional, cell-based
Summary of the method: (§4)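 KYSE150 esophageal cancer cells treated with 8.5 μg/mL for 48 h alongside a vehicle control. Total RNA extracted and gene expression change expressed as percent change in detection signal versus control.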

[16] = tested on: T47D; experiment: Ratio of CDDP IC50 to compound IC50 for human T47D cells; assay type: functional
[17] = tested on: Hs-578T; experiment: Induction of morphological changes in human Hs578T cells at 50 ug/ml; assay type: functional, cell-based
[18] = Cytotoxicity against mouse NIH/3T3 cells after 48 hrs by MTS assay; assay type: cell-based, NIH3T3; settings: read-out: MTS50; summary of the method: as §2
[19] = Solubility of the compound in physiological saline; assay type: physicochemical; settings: buffer
[20] = tested on: T47D; experiment: Induction of morphological changes in human T47D cells at 50 ug/ml; assay type: functional, cell-based
[21] = Down regulation of CCL5 gene expression in human KYSE-150 cells at 8.5 ug/ml after 48 hrs; assay type: functional, cell-based; summary of the method: as §4
[22] = tested on: T47D; experiment: Cytotoxicity against human T47D cells after 48 hrs by MTS assay; assay type: functional; summary of the method: as §2
[23] = tested on: SK-HEP1; experiment: Cytotoxicity against human SKHEP1 cells after 48 hrs by MTS assay; assay type: functional; summary of the method: as §2

**Q.** What does the source list for `Cc1ccc2cccc(OCCN3CCCCC3)c2n1`?
**A.** Activity [1]: 69.2%; Activity [2]: 27.43%

**Q.** What does the source list for `Cc1ccc2cccc(O)c2n1` [8-HYDROXY QUINALDINE]?
**A.** Activity [1]: 46.54%; Activity [2]: 34.46%

**Q.** For `COc1cccc2ccc(C)nc12`, which Activity [1] is on record?
**A.** Its Activity is 37.92%.

**Q.** What about the Activity [2] of the same molecule?
**A.** The Activity was 27.15%.

**Q.** Which Activity [1] does the source give for `Oc1cccc2cccnc12` [OXYQUINOLINE] here?
**A.** Its Activity is 52.6%.

**Q.** What about the Activity [2] of the same molecule?
**A.** The Activity was 26.66%.

**Q.** What does the source list for `N#Cc1ccc2cccc(O)c2n1`?
**A.** Activity [1]: 72.92%; Activity [2]: 23.08%

**Q.** With `CCOc1cccc2ccc(C)nc12` as the molecule, how does the Activity [1] read?
**A.** The Activity was 63.43%.

**Q.** What about the Activity [2] of the same molecule?
**A.** Its Activity is 21.38%.

**Q.** What does the source list for `O=Cc1ccc2cccc(O)c2n1`?
**A.** MTS50 [3]: 12.5 µg/mL; Activity [4]: Non-toxic; inhibition [5]: Dose-dependent effect; Activity [6]: Active; MTS50 [7]: >50 µg/mL; MTS50 [8]: 12.5 µg/mL; MTS50 [9]: 6.25 µg/mL; inhibition [10]: Dose-dependent effect; MTS50 [11]: 12.5 µg/mL; Activity [12]: Non-toxic; MTS50 [13]: 12.5 µg/mL; Activity [14]: Active; Activity [1]: 8.37%; Activity [15]: 65.4%; Ratio IC50 [16]: 4; Activity [2]: 7%; Activity [17]: Active; CC50 at 48 h [18]: 7 µg/mL (≈ 40.4 µM); solubility [19]: Insoluble; Activity [20]: Active; Activity [21]: 53.4%; MTS50 [22]: 12.5 µg/mL; MTS50 [23]: 12.5 µg/mL
